Wnt bcat act = Wnt/beta-catenin pathway activation. activation, % at 9.35 µM. 1.2% of 300,000 active. Wnt/beta-catenin reporter cell assay, activator, plate reader; in the data active = activation above about 30%, passing the limit was not always enough; inconclusive = no clear call, values can overlap the other calls;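 also: 0% = neutral control wells and 100% = positive control wells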
MITF act = MITF TRPM1 promoter activation in melanoma cells; SK-MEL-5 TRPM1-promoter luciferase, 24 h; % of positive control, neutral wells = 0; activation, % at 12.5 µM; 0.75% of 300,000 active; AID 588334;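 active = mean activation of at least 80% with every replicate also reaching 80%; inconclusive = mean reaches 80% but some replicate falls short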;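 also: 0% = neutral control wells and 100% = parthenolide positive control wells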
SR-BI uptake up = activators of SR-BI mediated HDL lipid uptake. activation, % at 12.5 µM. 0.096% of 320,000 active. CHO ldlA[mSR-BI] cells, DiI-HDL uptake fluorescence, 3 h; 100 = double the neutral-control signal;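 active = mean replicate activation of at least 60% and every replicate at or above 60%; inconclusive = mean or all-replicate condition met, but not both; inactive = mean below 60% and not all replicates reaching 60%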;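 also: 0% = median plate neutral-control signal and 100% = twice that signal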
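System: CHO ldlA[mSR-BI] cells / Medium: HEPES-buffered (25 mM, pH 7.4) F12 plus 0.5% BSA / Probe or stimulus: labelled HDL, 10 µg/mL / Doses: single compound concentration, delivered by pin transfer / Schedule: 3 h, 37 °C / Measured by: DiI fluorescence, bottom read / Measure: cell-associated DiI fluorescence as measure of HDL uptake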
SR-BI DiI inh = mouse SR-BI HDL lipid transfer inhibition; ldlA[mSR-BI] CHO cells, DiI-HDL uptake fluorescence, 3 h; Q61009; 0.96% of 320,000 active; inhibition, % at 12.5 µM;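 active = mean replicate inhibition of at least 70% and a set share of replicates each scoring 70 or more; inconclusive = meets just one of the two criteria; inactive = fails both criteria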;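 also: 0% = median of neutral control wells and 100% = median of positive control wells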
Target sequence (Q61009 whole entry, looked up): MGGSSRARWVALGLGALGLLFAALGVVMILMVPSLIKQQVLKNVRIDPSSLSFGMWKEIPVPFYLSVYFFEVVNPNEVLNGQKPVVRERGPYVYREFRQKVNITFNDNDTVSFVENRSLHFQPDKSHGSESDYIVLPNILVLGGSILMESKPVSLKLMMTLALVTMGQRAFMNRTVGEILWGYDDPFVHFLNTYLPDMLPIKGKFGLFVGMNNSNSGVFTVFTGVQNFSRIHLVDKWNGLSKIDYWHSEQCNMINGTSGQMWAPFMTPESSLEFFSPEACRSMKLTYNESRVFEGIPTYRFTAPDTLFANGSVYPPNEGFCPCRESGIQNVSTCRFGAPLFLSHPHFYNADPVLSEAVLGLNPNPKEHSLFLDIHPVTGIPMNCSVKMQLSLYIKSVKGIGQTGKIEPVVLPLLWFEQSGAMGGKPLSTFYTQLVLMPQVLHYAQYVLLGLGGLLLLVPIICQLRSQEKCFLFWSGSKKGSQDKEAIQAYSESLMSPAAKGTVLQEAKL
HSF-1 act = increases HSF-1 driven luciferase reporter signal. activation, % at 9 µM. NIH3T3-HGL HSF-1 luciferase reporter, MG132, 8 h; 100% = twice DMSO control signal. 1.7% of 300,000 active;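 active = mean replicate activation of at least 50% with a set share of replicates each reaching 50%; inconclusive = only one of those two conditions met; inactive = mean below 50% and too few replicates reaching it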;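 also: 0% = median of the neutral control wells and 100% = twice that signal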
The depositor's hits bear a star; u = inconclusive; x = not tested or not shown. Sampled rows, rich in hits. Any-hit rate of the full collection: about 3.6%.

SMILES	Wnt bcat act	MITF act	SR-BI uptake up	SR-BI DiI inh	HSF-1 act
CCC[C@H]1CN(c2ccc(Br)cc2)C(=O)[C@@H]1CC(=O)Nc1ccccc1	-3	x	x	x	x
OCCN1CCN(c2ncnc3c2ncn3[C@H]2CN(Cc3ccncc3)C[C@@H](CO)O2)CC1	-2	x	x	x	x
COc1cc(OC)cc(C(=O)Nc2cccc3c2CCCC3)c1	0	-5	-5	5	24
O=C(Oc1c(CN2CCOCC2)cc(Cl)c2cccnc12)c1cccs1	47*	-71	-47	47	-16
O=C(CSC1=NCCS1)Nc1ccc(F)cc1	-1	-8	20	-20	16
COc1ccc(/C=C2/CCC(CN3CCOCC3)C2=O)cc1 (configuration not stated)	-5	-99	-15	15	-38
Clc1ccccc1-c1nc(-c2cccnc2)no1	x	3	27	-27	32
C/C(=C\C(=O)c1ccccc1)NCc1ccc(F)cc1	0	22	x	x	65*
O=C(Nc1cccnc1N1CCOCC1)c1ccco1	41*	1	5	-5	11
CC(c1ccc(F)cc1)n1c(Cn2ncc3ccccc3c2=O)n[nH]c1=S (configuration not stated)	0	15	14	-14	66*
COc1ccc(/C=N/Nc2ccc(C(=O)O)cc2)cc1OC	33*	28	x	x	-30
Cc1nc2c(OCCN3C(=O)c4ccccc4C3=O)cccn2c1N(C)C(=O)CCC1CCCC1	-4	x	x	x	x
COc1ccc(N(C(=O)c2ccc(S(=O)(=O)N3CCCC3)cc2)C2C=CS(=O)(=O)C2)cc1 (configuration not stated)	40*	-10	21	-21	16
CCOC(=O)CSc1cc(C)c(C#N)c2nc3ccccc3n12	-5	-7	-1	1	58*
CCc1nnc(NC(=O)CSc2ncnc3c2cnn3-c2ccc(OC)cc2)s1	38*	14	3	-3	1
O=C(CN1CCCc2ccccc21)N/N=C/c1ccccc1	5	7	-5	5	1
O=C(N/N=C/c1cn(-c2cccs2)nc1-c1ccccc1)c1ccccc1Cl	6	10	-25	25	59*
Cc1ccc(-c2cn(-c3ccccc3F)c(=S)[nH]2)cc1	13	53	-12	12	12
CC(=O)Nc1cccc(NC(=O)c2ccc(COc3ccccc3)cc2)c1	-2	154*	x	x	37
Cc1ccc2nc(COC(=O)c3cccnc3Cl)cc(=O)n2c1	-2	x	x	x	x
COc1ccc(NC(=O)/C(C#N)=C/c2ccc(OCCN3CCOCC3)c(OC)c2)c(OC)c1	x	10	-75	75*	-4
COc1cccc(NC(=O)N(C)C[C@@H]2OCc3cnnn3CCCC(=O)N([C@H](C)CO)C[C@@H]2C)c1	4	x	x	x	x
Cc1ccc(O)c(-c2cc(-c3ccc(F)cc3)no2)c1	44*	25	2	-2	20
Cc1[nH]nc(-c2ccc(O)c(C)c2O)c1-c1cnn(-c2ccccc2)c1	-2	6	3	-3	67*
CN(C)c1ccc(N=Nc2ccc(S(N)(=O)=O)cc2)cc1	42*	67	-14	14	32
SMILES	Wnt bcat act	MITF act	SR-BI uptake up	SR-BI DiI inh	HSF-1 act
Cn1cnc([N+](=O)[O-])c1S(=O)(=O)c1cccc(Cl)c1	-15	-15	10	-10	56*
O=C(NCCN1CCOCC1)c1ccc(NC(=O)c2ccc(Br)o2)cc1	-3	x	x	x	x
CCOc1nc(Nc2ccc(OC)c(Cl)c2)nc(N2CCN(c3ccc(OC)cc3)CC2)n1	x	6	-79	79*	-2
CC(C)(C)n1nnnc1C(c1ccccc1)N1CCN(c2ncccc2C(F)(F)F)CC1 (configuration not stated)	-5	x	x	x	x
Cc1nc(-c2noc(-c3ccccc3Cl)n2)c(C(F)(F)F)o1	-2	83*	-4	4	29
Cc1cc(C(=O)CSc2nc3ccccc3c(=O)[nH]2)c(C)n1CC1CCCO1 (configuration not stated)	-1	28	-6	6	59*
CCOC(=O)Nc1cc(=O)c([N+](=O)[O-])c(N)[nH]1	-3	x	x	x	x
COc1ccc(Nc2nc(N)nc(C(F)(F)F)n2)c(OC)c1	2	24	-6	6	-36
Cc1cc(NC(=O)COc2ccc(C)c(C)c2)no1	8	90*	x	x	12
COc1ccc(-c2ccc3c(c2)S(=O)(=O)c2cccc(C(=O)NCCOc4ccccc4)c2C3=O)cc1OC	x	-27	-73	73*	x
COc1ccc(/C=C2\CN(Cc3ccccc3)C/C(=C\c3ccc(OC)c(O)c3)C2=O)cc1O	-14	-97	-28	28	91*
C=CCc1ccc(OCc2ccc(C(=O)Nc3ccc(NC(C)=O)cc3)o2)c(OC)c1	20	39	-49	49	57*
CC1CCN(c2ccc(C=O)o2)CC1	0	4	2	-2	58*
CC(C)C[C@H]1COc2cc(Br)ccc2S(=O)(=O)N1Cc1ccc(F)cc1F	-2	x	x	x	x
Brc1ccc(-c2cn3nc4c(nc3n2)CCCC4)cc1	x	-37	-2	2	17
Nc1c(-c2ccccc2)c(CSc2nc3ccccc3[nH]2)nn1-c1ccc(Cl)cc1	-1	1	-59	59	4
O=C(Cc1cccc(NC(=O)C2CCCN(C(=O)C3CC3)C2)c1)Nc1ccc(C(=O)N2CCCCC2)cc1 (configuration not stated)	0	-5	-75	75*	x
OC(c1ccccc1)(c1ccccc1)c1nccc2ccccc12	-1	8	-4	4	x
COC(=O)[C@]12CCCCC=C1N(Cc1ccc(Cl)cc1Cl)C(=O)[C@H](CC(=O)NCCC(C)C)C2	-1	x	x	x	x
COC(=O)c1cc2c(c3c4cc(OC)ccc4n(C(=O)c4ccccc4)c13)C(=O)N(Cc1ccco1)C2	-1	x	x	x	x
Cc1ccc(NC(=O)COc2ccc3c(c2)OCO3)c(Cl)c1	41*	98*	x	17	x
Cc1ccsc1/C=N/Nc1nc2ccccc2[nH]1	115*	48	-5	5	803*
CCCCN1C(=O)C(CC(=O)NCc2ccco2)CC(C(=O)N(C)C)=C1C (configuration not stated)	-1	x	x	x	x
CCN=c1scc(-c2ccco2)n1/N=C/c1ccc(O)cc1	x	x	x	x	20
COc1cccc(C(=O)Nc2cccc(-c3ccc(N4CCOCC4)nn3)c2)c1OC	28	u	-28	28	26
N=c1c(C(=O)NCC2CCCO2)cc2c(=O)n3ccccc3nc2n1Cc1ccc(Cl)cc1 (configuration not stated)	-1	3	5	-5	57*
Cc1nnc(NC(=O)c2ccc(S(=O)(=O)N3CCCCC3)cc2)s1	63*	1	18	-18	x
COc1cccc(NC(=O)Nc2nccc(C)n2)c1	7	-5	4	-4	24
CCOC(=O)C1CCCN(C(=O)c2cc(C)n(C(C)(C)C)n2)CC1 (configuration not stated)	-1	x	x	x	x
CN(C)c1ccc(-n2cccc2/C=C/[N+](=O)[O-])cc1	2	-66	-21	21	95*

Screening results as filed in PubChem.
